Assay outcomes deposited in PubChem by several laboratories.
Only some compounds are listed: those with a hit (about 2.6% of all), similar ones and a draw of the others.
Hsp70 act – transcriptional activators of Hsp70. 200,000 compounds, 0.04% hits. activation, % at 10 µM. HeLa Hsp70 promoter luciferase reporter, luminescence; scaled: vehicle 0, proteasome-inhibitor control 100%. AID 1203;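 active = activation above the mean across all tested compounds plus 3 SD, cutoff set per campaign, cut at about 5.5% in these data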
HSF1 activator – increases HSF-1 driven luciferase reporter signal. NIH3T3-HGL HSF-1 luciferase reporter, MG132, 8 h; 100% = twice DMSO control signal. activation, % at 9 µM. 300,000 compounds, 1.7% hits;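 active = mean replicate activation of at least 50% with a set share of replicates each reaching 50%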
HSF1 inhib – HSF1 inhibition; NIH3T3-HGL HSE-luciferase, MG132-induced, luminescence 8 h; stronger effect = lower value; activity change, negative = inhibition, % at 7.5 µM (by protocol); 300,000 compounds, 0.77% hits;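 active = more than half of replicate wells show activity change below -50%, luminescence cut by over half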;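 note: luciferase reports HSF-1 transcriptional activity via heat shock element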
HSV replic up – increases HSV replication in cells | HSV replication augmentation in cells, fold increase | maximum fold increase | 220,000 compounds, 0.005% hits | AID 1956; in the data active = maximum fold increase above about 1.5; tested in PC3 cells
Mdm2 ligase inh – inhibitors of human Mdm2 E3 ubiquitin ligase | AID 1230 | Q00987 | cell-based MDM2 ubiquitination luciferase reporter, 2 h; 0 = plate control, 100 = twice control, blank-subtracted | 210,000 compounds, 0.11% hits | signal enhancement, % at 5 µM;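 active = signal enhancement of 30% or more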;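 note: luminescence tracks abundance of the self-degrading MDM2-luciferase fusion protein; higher signal means inhibition of MDM2 E3 ligase activity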
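Material: stable MDM2–luciferase fusion reporter cells / Quantity: 2000 cells/well / Dosing: single 5 µM compound dose, 0.2% final DMSO / Buffer or medium: DMEM / Schedule: 4 h cell settling then 2 h compound exposure, 37 °C / Detection: luminescence with SteadyLite reagent, 15 min at room temperature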
Rad51 HR inh – Rad51 (human) homologous recombination inhibition | Q06609 | hRad51 DNA strand exchange, fluorescence dequenching | inhibition, % at 10 µM | 200,000 compounds, 0.085% hits | AID 1385;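 active = inhibition above 40% at the single screening dose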
Target sequence (Q06609 whole entry, looked up): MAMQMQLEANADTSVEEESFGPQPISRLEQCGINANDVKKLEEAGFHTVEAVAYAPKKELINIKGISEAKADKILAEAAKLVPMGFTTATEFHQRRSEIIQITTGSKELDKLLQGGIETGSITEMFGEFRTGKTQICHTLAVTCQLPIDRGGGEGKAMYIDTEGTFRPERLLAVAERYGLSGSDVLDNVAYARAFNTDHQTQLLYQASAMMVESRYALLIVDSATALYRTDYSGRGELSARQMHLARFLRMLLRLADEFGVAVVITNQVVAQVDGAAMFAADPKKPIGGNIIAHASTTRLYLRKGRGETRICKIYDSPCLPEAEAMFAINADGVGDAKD
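Material: hRad51 filaments on single-stranded DNA; Reagent: Donor/quencher-labelled 47-bp dsDNA substrate; Compound: 10 µM final, single point; Schedule: 37 °C 15-min filament assembly, 30-min compound preincubation, 15-min exchange; Technique: FRET fluorescence, excitation 485 nm, emission 520 nm; Benchmarks: control wells and blank wells on each plate.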
Numbers stand for hits; – = inactive; ? = inconclusive; · = no result given.

SMILES	Hsp70 act	HSF1 activator	HSF1 inhib	HSV replic up	Mdm2 ligase inh	Rad51 HR inh
CCN(CC)S(=O)(=O)c1ccc(C)c(NC(=S)Nc2cccc(S(=O)(=O)N3CCCCCC3)c2)c1	–	56	–	–	–	–
COc1cccc2c1C(=O)c1c(O)c3c(c(O)c1C2=O)C[C@@](O)(C(=O)CO)C[C@@H]3O[C@H]1C[C@H](N)[C@@H](O)[C@H](C)O1	·	–	-74.6	·	·	74.2
Cc1ccc(-c2cc(C(F)F)nc(S(C)(=O)=O)n2)cc1	–	305	–	–	–	–
O=C(CSCc1ccc(Br)cc1)N1CCOCC1	–	–	–	–	–	–
O=C(CN1CCC(NC(=O)c2ccccc2Cl)CC1)NCc1ccco1	–	–	–	–	–	–
COc1cccc(NC(=O)C(=O)NCCC2CCCCN2S(=O)(=O)c2cccs2)c1 (configuration not stated)	·	–	–	·	·	·
O=C(CSc1ccc(F)cc1)N1CCN(S(=O)(=O)c2ccccc2)CC1	–	–	–	–	–	–
Cn1c(-c2cccc(Br)c2)cnc1NCc1ccccc1O	·	–	–	·	·	·
Cc1cccc(NS(=O)(=O)c2cn(C)c(=O)n(C)c2=O)c1C	·	–	–	·	·	·
Cc1cc(C)nc(NC(=O)/C=C/c2ccccc2Cl)c1	–	84	–	–	–	–
C[C@H](NC(=O)[C@@H]1Cc2ccccc2CN1)C(=O)Nc1ccc2c(c1)OCCO2	·	–	–	·	·	·
CN(C)c1ccc(/C=C/C(=O)c2ccccc2O)cc1	–	58	–	?	–	–
CC1CCN(C2=NC(=O)/C(=C/c3cccc(O)c3)S2)CC1	·	–	–	·	·	·
Cc1ccc(-n2c(C)cc(C(=O)CSc3nncs3)c2C)cc1	–	67.4	–	–	–	–
Cc1ccccc1CCN1CCCC(CN(C)C(=O)C(=O)c2ccco2)C1 (configuration not stated)	·	–	–	·	·	·
CC1CN(CCc2ccccc2)c2nc3c(c(=O)n(C)c(=O)n3C)n2C1 (configuration not stated)	·	–	–	·	·	·
O=C(NC(=S)Nc1ccc2c(c1)OCO2)c1ccccc1	–	57.2	–	–	–	–
CCCNCC1COc2ccccc2O1 (configuration not stated)	–	–	–	–	–	–
O=[N+]([O-])c1ccc(S(=O)(=O)c2ccccc2)nc1	·	–	-96	·	·	·
CC1CN(C(=O)CS(=O)(=O)Cc2ccccc2)CC(C)O1 (configuration not stated)	·	60	–	·	·	·
COc1ccc(-c2cc(CCCC(=O)NCCc3ccc(OC)cc3OC)no2)cc1	–	62.3	–	–	–	–
COc1ccc(-c2nc3scc(-c4ccc(OC)c(OC)c4)c3c(=O)o2)cc1	–	–	–	–	–	–
Cc1ccccc1NC(=S)NNC(=O)c1csc2c1CCC(C)C2 (configuration not stated)	–	–	-69	–	–	–
COc1ccc2no[n+]([O-])c2c1	·	–	–	–	–	–
CCN(CC)c1c([N+](=O)[O-])c(=O)n(C)c2ccccc12	–	–	–	–	–	–
SMILES	Hsp70 act	HSF1 activator	HSF1 inhib	HSV replic up	Mdm2 ligase inh	Rad51 HR inh
CCNC(=S)NNC(=O)c1csc2c1CCC(C)C2 (configuration not stated)	–	–	–	–	–	–
C=CCn1c(=O)c2c3c(sc2n2c(Nc4ccccc4)nnc12)CCCC3	–	68	–	–	–	–
CCc1nnc(NC(=O)C2Cc3ccccc3CN2S(=O)(=O)c2cccs2)s1 (configuration not stated)	–	83.9	–	–	–	–
COc1ccc(C(c2c(C)[nH]n(-c3ccccc3)c2=O)c2c(C)[nH]n(-c3ccccc3)c2=O)cc1OC	–	70.5	–	–	–	–
CCCCOc1ccc(CSc2ncn[nH]2)cc1	–	86.1	–	–	–	–
O=C(c1ccccc1)N1CCN(c2ncnc3c2cnn3-c2ccccc2)CC1	–	–	–	–	–	–
Cc1ccc(S(=O)(=O)c2ccc([N+](=O)[O-])cn2)cc1	·	–	-84	·	·	·
COCCNC(=O)c1cc(-c2ccc(-c3ccccc3)cc2)nc2ccccc12	·	64	–	·	·	·
Cc1ccc(N=Cc2ccc[nH]2)c(O)c1	–	–	-75.7	–	–	–
COC(=O)[C@@]1(Cc2ccccc2)[C@H]2c3cc(C(=O)N4CCCC4)n(Cc4ccsc4Br)c3C[C@H]2CN1C(=O)c1ccccc1	–	·	·	–	·	–
CCOC(=O)c1cc(CC)sc1NC(=O)c1ccc([N+](=O)[O-])c(N2CCOCC2)c1	–	–	–	–	–	·
COc1cc(NC(=O)Nn2cnnc2)cc(OC)c1OC	·	–	–	·	·	·
COc1ccc(C(=O)CC(=O)C(=O)NCCc2cccc(C)c2)cc1	–	69.9	–	–	–	–
